Reference: ChEMBL document CHEMBL1158603, “S-aryltriazole acyclonucleosides: synthesis and biological evaluation against hepatitis C virus” (Bioorg Med Chem Lett, 2010)
Activity calls are given as the source filed them. The calls are words filed in the database; no cut-off is given here.

What follows are compounds tested on Hepatitis C virus (assay: Antiviral activity against HCV infected in human HuH5.2 cells assessed as inhibition of subgenomic RNA replication after 4 days by Steady-Glo luciferase assay). Details: Hepacivirus hominis.
Type: functional, organism-based
Outline: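 Huh-5-2 replicon cells seeded at 5000/well in complete DMEM with 250 µg/mL G418, grown 24 h at 37 °C (5% CO2). Medium then replaced by threefold serial dilutions of compound in complete DMEM without G418. After 4 days at 37 °C, medium removed and luciferase activity read by luminescence.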
For `NC(=O)c1nc(Sc2ccc3ccccc3c2)n(COCCO)n1`, the Activity was “inactive”. For `COC(=O)c1nc(Sc2ccc(C)cc2)n(COCCOC(C)=O)n1`, the Activity was “inactive”. `COC(=O)c1nc(Sc2ccccc2OC)n(COCCOC(C)=O)n1` was tested, and the Activity was “inactive”. In the case of `COC(=O)c1nc(SCc2cccc(C(F)(F)F)c2)n(COCCOC(C)=O)n1`, the Activity is reported as “inactive”. In the case of `COC(=O)c1nc(Sc2ccc(F)cc2)n(COCCOC(C)=O)n1`, the Activity is reported as “inactive”. `NC(=O)c1nc(Sc2cccc(F)c2)n(COCCO)n1` was tested, and the Activity was “inactive”. With `COC(=O)c1nc(Sc2ccc(C(F)(F)F)cc2)n(COCCOC(C)=O)n1` the Activity was “inactive”. With `COc1cccc(Sc2nc(C(N)=O)nn2COCCO)c1` the Activity was “inactive”. With `COC(=O)c1nc(Sc2cccc(OC)c2)n(COCCOC(C)=O)n1` the Activity was “inactive”. With `COC(=O)c1nc(Sc2ccc(C(C)(C)C)cc2)n(COCCOC(C)=O)n1` the Activity was “inactive”. For `NC(=O)c1nc(Sc2ccccc2C(F)(F)F)n(COCCO)n1`, the Activity was “inactive”. With `Cc1ccc(Sc2nc(C(N)=O)nn2COCCO)cc1` the Activity was “inactive”. For `Cc1cccc(Sc2nc(C(N)=O)nn2COCCO)c1`, the Activity was “inactive”. For `NC(=O)c1nc(Sc2ccc(Cl)cc2)n(COCCO)n1`, the Activity was “inactive”. `COC(=O)c1nc(Sc2ccc(OC)cc2)n(COCCOC(C)=O)n1` was tested, and the Activity was “inactive”. `COC(=O)c1nc(Sc2ccccc2)n(COCCOC(C)=O)n1` was tested, and the Activity was “inactive”. For `COC(=O)c1nc(Sc2ccc(Cl)cc2)n(COCCOC(C)=O)n1`, the Activity was “inactive”. With `NC(=O)c1nc(Sc2ccccc2)n(COCCO)n1` the Activity was “inactive”. In the case of `COC(=O)c1nc(Sc2ccccc2C(F)(F)F)n(COCCOC(C)=O)n1`, the Activity is reported as “inactive”. `COC(=O)c1nc(Sc2cccc(C)c2)n(COCCOC(C)=O)n1` was tested, and the Activity was “inactive”. In the case of `COC(=O)c1nc(Sc2cccc(F)c2)n(COCCOC(C)=O)n1`, the Activity is reported as “inactive”. With `CCCSc1nc(C(=O)OC)nn1COCCOC(C)=O` the Activity was “inactive”. With `NC(=O)c1nc(Sc2ccc(C(F)(F)F)cc2)n(COCCO)n1` the Activity was “inactive”. In the case of `COc1ccc(Sc2nc(C(N)=O)nn2COCCO)cc1`, the Activity is reported as “inactive”. With `NC(=O)c1nc(SCc2cccc(C(F)(F)F)c2)n(COCCO)n1` the Activity was “inactive”. `COC(=O)c1nc(Sc2cccc(C(F)(F)F)c2)n(COCCOC(C)=O)n1` was tested, and the Activity was “inactive”. In the case of `Cc1ccccc1Sc1nc(C(N)=O)nn1COCCO`, the Activity is reported as “inactive”. `NC(=O)c1nc(Sc2ccccc2F)n(COCCO)n1` was tested, and the Activity was “inactive”. With `COC(=O)c1nc(Sc2ccccc2C)n(COCCOC(C)=O)n1` the Activity was “inactive”. With `COc1ccccc1Sc1nc(C(N)=O)nn1COCCO` the Activity was “inactive”. `CC(C)(C)c1ccc(Sc2nc(C(N)=O)nn2COCCO)cc1` was tested, and the Activity was “inactive”. In the case of `NC(=O)c1nc(Sc2ccc(F)cc2)n(COCCO)n1`, the Activity is reported as “inactive”. In the case of `NC(=O)c1nc(Sc2cccc(C(F)(F)F)c2)n(COCCO)n1`, the Activity is reported as “inactive”. For `COC(=O)c1nc(Sc2ccc3ccccc3c2)n(COCCOC(C)=O)n1`, the Activity was “inactive”. In the case of `COC(=O)c1nc(Sc2ccccc2F)n(COCCOC(C)=O)n1`, the Activity is reported as “inactive”.
